Assay results as given in ChEMBL document CHEMBL4411269, “Required Immunoproteasome Subunit Inhibition Profile for Anti-Inflammatory Efficacy and Clinical Candidate KZR-616 ((2 S,3 R)- N-(( S)-3-(Cyclopent-1-en-1-yl)-1-(( R)-2-methyloxiran-2-yl)-1-oxopropan-2-yl)-3-hydroxy-3-(4-methoxyphenyl)-2-(( S)-2-(2-morpholinoacetamido)propanamido)propenamide)” (J Med Chem, 2018).
Blank lines part the entries; values can stand above or below the compound they belong to. Active and inactive are the calls of the source. No cut-off for these calls is given here.

How the values were obtained:
[1] = organism: Mus musculus; experiment: Selectivity ratio of IC50 for proteosome beta 5 in mouse A20 cells to IC50 for LMP7 in mouse A20 cells; format: cell-based
In short: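 Mouse A20 B-cell lymphoma cell lysate (1 mg/mL, hypotonic 20 mM Tris pH 8, 5 mM EDTA) treated with serially diluted compound for 1 h at 25 °C. Then 5 μM biotinylated active-site probe for 2 h at 25 °C, guanidine denaturation and streptavidin bead capture. Subunit-specific antibody and HRP chemiluminescence, signal normalized to protein, IC50 from percent activity versus DMSO controls.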

[2] = test system: PBMC; experiment: Antiinflammatory activity in human PBMC assessed as reduction in anti-CD3/CD28 antibody-stimulated TNF-alpha expression at 125 nM preincubated for 1 hr followed by anti-CD3/CD28 antibody stimulation measured after 24 hrs by ELISA; format: functional, cell-based
In short: (§1)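 Healthy-donor PBMC, thawed from cryopreservation, 250 000 cells/well in RPMI 1640/5% FBS. Pretreated 1 h at 37 °C with compound alone or combined (0.1% DMSO final), washed 4 times, then stimulated 24 h with anti-CD3 and anti-CD28 antibodies. TNFα and IFNγ in supernatants by electrochemiluminescent ELISA; expressed relative to DMSO-treated controls (n = 6).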

[3] = test system: PBMC; experiment: Antiinflammatory activity in human PBMC assessed as reduction in LPS-stimulated IL-6 expression at 125 nM preincubated for 1 hr followed by LPS stimulation measured after 24 hrs by ELISA; format: functional, cell-based
In short: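 Cryopreserved healthy-donor PBMC in RPMI 1640 with 5% heat-inactivated FBS, 250 000 cells/well. Compound (0.1% DMSO final) for 1 h at 37 °C, 5% CO2, then 4 washes with medium. Stimulated with 1 μg/mL LPS for 24 h; supernatant TNFα, IL-6 and IL-12/23p40 by electrochemiluminescent immunoassay. Mean level relative to DMSO controls, n = 6.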

[4] = test system: Mus musculus; experiment: In vivo inhibition of proteosome beta 5 in Balb/c mouse kidney at 20 mg/kg, iv followed by dosing repeat on day 6, 8, 11, 13 and 15 and co-treated with 5 mg/kg, iv KZR-504 and measured on 1 hr post last dose; format: functional, organism-based
In short: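 BALB/c mice dosed iv bolus in 10% sulfobutyl ether−β-cyclodextrin/10 mM sodium citrate pH 3.5; tissues taken 1 h after administration. Splenocytes strained and red cells lysed; kidney frozen, then bead-homogenized. Hypotonic lysate (20 mM Tris pH 8, 5 mM EDTA) at 1 mg/mL (spleen) or 5 mg/mL (kidney) run in the ProCISE active-site ELISA. Background-subtracted, protein-normalized activity relative to vehicle animals; n = 3.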

[5] = Half life in Balb/c mouse at 2 mg/kg, iv; format: ADME, organism-based; settings: in vivo
In short: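 Female BALB/c mice aged 7−8 weeks, given 2 mg/kg iv in 25% PEG300/WFI. Cardiac blood taken at 2, 5, 10, 20, 30, 60 and 120 min postdose into sodium heparin and processed to plasma (n = 3/time point). Proteins precipitated with acetonitrile; drug measured by LC−MS/MS. Noncompartmental analysis of mean concentrations at nominal times and target doses.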

[6] = test system: PBMC; experiment: Antiinflammatory activity in human PBMC assessed as reduction in anti-CD3/CD28 antibody-stimulated IFN-gamma expression at 125 nM preincubated for 1 hr followed by anti-CD3/CD28 antibody stimulation measured after 24 hrs by ELISA; format: functional, cell-based; in short: as §1
[7] = test system: PBMC; experiment: Antiinflammatory activity in human PBMC assessed as reduction in anti-CD3/CD28 antibody-stimulated TNF-alpha expression at 250 nM preincubated for 1 hr followed by anti-CD3/CD28 antibody stimulation measured after 24 hrs in presence of KZR-504 by ELISA; format: functional, cell-based; in short: as §1
[8] = target: T1, Proteasome subunit beta type-8 (Homo sapiens) (UniProt P28062); experiment: Inhibition of LMP7 in human PBMC at 250 nM by ELISA
T1 sequence (whole entry): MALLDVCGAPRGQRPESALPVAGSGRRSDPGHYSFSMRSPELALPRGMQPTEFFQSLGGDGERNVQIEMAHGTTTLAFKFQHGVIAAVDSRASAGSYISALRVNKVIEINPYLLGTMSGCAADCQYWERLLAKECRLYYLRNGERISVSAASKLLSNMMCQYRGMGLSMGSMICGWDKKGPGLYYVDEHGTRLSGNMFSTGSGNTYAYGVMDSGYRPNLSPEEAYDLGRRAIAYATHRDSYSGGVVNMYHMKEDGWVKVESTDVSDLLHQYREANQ
In short: (§2)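 Cryopreserved healthy-donor human PBMC in RPMI 1640 with 5% heat-inactivated FBS, exposed to compound (0.1% DMSO final) for 1 h at 37 °C, 5% CO2, then washed. Subunit-specific active-site occupancy read by ProCISE: biotinylated active-site probe binding, denaturation, streptavidin capture, subunit-specific antibody and HRP chemiluminescence. Signal normalized to protein and expressed relative to DMSO controls.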

[9] = target: T2, Proteasome subunit beta type-9 (Homo sapiens) (UniProt P28065); experiment: Inhibition of LMP2 in human PBMC at 250 nM by ELISA; in short: as §2
T2 sequence (whole entry): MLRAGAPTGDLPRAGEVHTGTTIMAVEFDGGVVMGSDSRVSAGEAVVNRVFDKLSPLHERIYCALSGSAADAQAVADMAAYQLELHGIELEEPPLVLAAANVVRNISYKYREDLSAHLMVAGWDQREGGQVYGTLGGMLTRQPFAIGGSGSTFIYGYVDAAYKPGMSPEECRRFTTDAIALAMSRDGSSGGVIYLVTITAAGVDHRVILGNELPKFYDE

[10] = test system: Mus musculus; experiment: Antiarthritic activity in type 2 collagen antibody/LPS induced Balb/c mouse assessed as reduction in disease burden at 5 mg/kg, iv followed by dosing repeat on day 6, 8, 11, 13 and 15 and measured until day 18; format: functional, organism-based
In short: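 CAIA in 7−8 week old female BALB/c mice on breeder chow. Induced with 1.75 mg of a 5-antibody anti-type II collagen cocktail iv on day 0, then 25 μg LPS ip on day 3. Dosed as single iv boluses in 10% (w/v) sulfobutyl ether−β-cyclodextrin/10 mM sodium citrate (pH 3.5); vehicle-treated group included.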

- half-life [5]: < 7 min
Structure (SMILES): COc1ccc(C[C@H](NC(=O)[C@@H](C)NC(=O)[C@H]2CC[C@H](O)CC2)C(=O)N[C@@H](CC2=CCCC2)C(=O)[C@@]2(C)CO2)cc1
- Ratio IC50 [1]: 7
- Activity [2]: Active
- Activity [3]: inactive
- inhibition [4]: Active
- Activity [6]: Active

- inhibition [8]: Active
- inhibition [9]: Active
Structure (SMILES): Cc1ccc(CC[C@H](NC(=O)[C@H](Cc2ccccc2)NC(=O)[C@H](CC(C)C)NC(=O)CN2CCCCCC2)C(=O)[C@@]2(C)CO2)cc1
- Activity [7]: inactive

Structure (SMILES): COc1ccc([C@@H](O)[C@H](NC(=O)[C@H](C)NC(=O)CN2CCOCC2)C(=O)N[C@@H](CC2=CCCC2)C(=O)[C@@]2(C)CO2)cc1 [ZETOMIPZOMIB]
- Activity [10]: Active
